# Laboratory results taken from ChEMBL document CHEMBL1153567, “Synthesis of novel pyrazole derivatives and evaluation of their antidepressant and anticonvulsant activities” (2009).
# Active and inactive are the calls of the source. No cut-off for these calls is given here.
# Legend:
# Mus musculus [1] = assay: Antidepressant activity in Swiss-Webster mouse assessed as reduction in duration of immobility time at 10 mg/kg, ip by tail suspension behavioral despair test; assay type: functional; parameters: scale not given: the % may be the effect or the level left; conditions: route intraperitoneal
# Summary of the method: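 Tail suspension test in mice (n = 6/group; 22 ± 3 °C, 60 ± 5% humidity, 12 h light cycle, acclimated ≥2 days). Doses given ip in 0.5% w/v CMC at 0.5 mL/100 g; controls received CMC, imipramine 10 mg kg⁻¹ ip as reference. After 1 h, mice hung by tape 1 cm from the tail tip, 80 cm above the floor. Passive, motionless immobility timed over 6 min; mean ± S.E.M. and % change from control.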
# Mus musculus [2] = assay: Anticonvulsant activity in Swiss-Webster mouse assessed as protection against PTZ-induced clonic seizures at 20 mg/kg, ip administered 1 hr before PTZ; assay type: functional; conditions: route intraperitoneal
# Summary of the method: (§1)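 Mice (n = 6/group), kept at 22 ± 3 °C, 60 ± 5% humidity, 12 h light/dark cycle, acclimated ≥2 days, free food and water. Agents given ip in 0.5% w/v CMC in water at 0.5 mL/100 g. After 1 h, PTZ 100 mg kg⁻¹ ip (0.5% solution). Observed 30 min; no clonic spasm episode lasting ≥5 s counted as protection. % protection = (control − treated convulsions)/control × 100.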
# Mus musculus [3] = assay: Antidepressant activity in Swiss-Webster mouse assessed as reduction in duration of immobility time at 10 mg/kg, ip by tail suspension behavioral despair test relative to imipramine; assay type: functional; parameters: scale not given: the % may be the effect or the level left; conditions: route intraperitoneal
# Mus musculus [4] = assay: Anticonvulsant activity in Swiss-Webster mouse assessed as protection against PTZ-induced clonic seizures at 30 mg/kg, ip administered 1 hr before PTZ; assay type: functional, organism-based; parameters: dose 30 mg/kg; summary of the method: as §1
# Mus musculus [5] = assay: Anticonvulsant activity in Swiss-Webster mouse assessed as protection against PTZ-induced clonic seizures at 20 mg/kg, ip administered 1 hr before PTZ
SMILES,Activity (Mus musculus [1]) [%],Activity (Mus musculus [2]) [%],Activity (Mus musculus [3]) [%],Activity (Mus musculus [4]),Activity (Mus musculus [5])
N#CC1=C(N)N(C(=O)c2cccs2)NC1(C#N)C#N,10.6,56.8,,,
CN(C)CCCN1c2ccccc2CCc2ccccc21 [IMIPRAMINE],45.75,,,,
N#CC1=C(N)N(C(=O)c2cc3ccccc3[nH]2)NC1(C#N)C#N,17.67,,,,
O=C(NNC(=O)c1cc2ccccc2[nH]1)c1cc2ccccc2[nH]1,17.8,,,,
CCOC(=O)c1[nH]n(C(=O)c2cccs2)c(=O)c1C#N,18.33,78.7,66.4,Active,
O=C(NNC(=O)c1ccccn1)c1ccccn1,32.39,,80.2,,
N#CC1=C(N)N(C(=O)c2ccccc2)NC1(C#N)C#N,9.37,,,,
CCOC(=O)c1[nH]n(C(=O)c2ccccn2)c(=O)c1C#N,36.99,53.7,86.1,,
O=C(NNC(=O)c1ccccc1)c1ccccc1,71.96,65.1,,,
N#CC1=C(N)N(C(=O)c2ccccn2)NC1(C#N)C#N,38.76,,88.6,,
O=C1NC(=O)C(c2ccccc2)(c2ccccc2)N1,,,,,Active
O=C(NNC(=O)c1cccs1)c1cccs1,72.22,,,,
CCOC(=O)c1[nH]n(C(=O)c2cc3ccccc3[nH]2)c(=O)c1C#N,30.54,74,78.1,Active,
CCOC(=O)c1[nH]n(C(=O)c2ccccc2)c(=O)c1C#N,24.41,74.5,71.8,Active,
